Broadly, the pIC50 is −log10 of the IC50, conventionally taken in molar units. A low value points to a high IC50.

Experiment [1] deals with Lacticaseibacillus casei. Put plainly: Inhibition of the growth of Lactobacillus casei. Type of experiment: functional, organism-based. In outline:
(§1)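 Bacterial growth inhibition with folate at 1 ng/mL in the medium. Reported as IC50.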

In experiment [2] the test system is Enterococcus faecium. Description: Inhibition of the growth of Streptococcus faecium. In kind it is functional, organism-based. In short, it runs like this:
as §1

Experiment [3] deals with T1, Trifunctional purine biosynthetic protein adenosine-3 (Homo sapiens, UniProt P22102).
T1 sequence (P22102 whole entry): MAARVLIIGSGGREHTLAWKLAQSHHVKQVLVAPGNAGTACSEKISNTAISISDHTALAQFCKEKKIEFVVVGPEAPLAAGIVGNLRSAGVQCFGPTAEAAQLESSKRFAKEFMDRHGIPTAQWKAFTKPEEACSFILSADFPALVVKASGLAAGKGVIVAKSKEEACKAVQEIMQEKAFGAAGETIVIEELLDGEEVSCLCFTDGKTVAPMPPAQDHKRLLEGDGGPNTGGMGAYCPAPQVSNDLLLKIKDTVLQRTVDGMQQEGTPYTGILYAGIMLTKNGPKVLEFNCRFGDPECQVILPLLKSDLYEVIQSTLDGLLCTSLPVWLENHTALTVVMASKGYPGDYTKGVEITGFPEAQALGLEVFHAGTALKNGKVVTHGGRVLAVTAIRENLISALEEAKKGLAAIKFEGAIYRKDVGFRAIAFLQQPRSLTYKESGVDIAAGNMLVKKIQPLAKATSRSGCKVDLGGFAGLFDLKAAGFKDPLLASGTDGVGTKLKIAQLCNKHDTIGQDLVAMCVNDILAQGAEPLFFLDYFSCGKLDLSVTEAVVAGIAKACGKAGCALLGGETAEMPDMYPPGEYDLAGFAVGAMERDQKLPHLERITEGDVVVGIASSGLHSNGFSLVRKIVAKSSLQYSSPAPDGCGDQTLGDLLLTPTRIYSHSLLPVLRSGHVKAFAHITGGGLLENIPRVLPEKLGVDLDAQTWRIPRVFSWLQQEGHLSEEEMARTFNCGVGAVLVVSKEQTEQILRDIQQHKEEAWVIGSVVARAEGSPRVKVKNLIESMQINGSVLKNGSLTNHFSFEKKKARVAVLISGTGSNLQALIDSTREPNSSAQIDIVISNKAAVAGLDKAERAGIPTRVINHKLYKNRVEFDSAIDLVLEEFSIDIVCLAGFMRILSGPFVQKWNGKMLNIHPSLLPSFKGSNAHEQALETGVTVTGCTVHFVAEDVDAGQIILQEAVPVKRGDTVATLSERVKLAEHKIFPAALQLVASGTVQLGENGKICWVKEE
Put plainly: Inhibition of the GAR transformylase in MOLT-4 human leukemia cells.

For experiment [4], the target named is T2, Trifunctional purine biosynthetic protein adenosine-3 (Mus musculus, UniProt Q64737).
T2 sequence (Q64737 whole entry): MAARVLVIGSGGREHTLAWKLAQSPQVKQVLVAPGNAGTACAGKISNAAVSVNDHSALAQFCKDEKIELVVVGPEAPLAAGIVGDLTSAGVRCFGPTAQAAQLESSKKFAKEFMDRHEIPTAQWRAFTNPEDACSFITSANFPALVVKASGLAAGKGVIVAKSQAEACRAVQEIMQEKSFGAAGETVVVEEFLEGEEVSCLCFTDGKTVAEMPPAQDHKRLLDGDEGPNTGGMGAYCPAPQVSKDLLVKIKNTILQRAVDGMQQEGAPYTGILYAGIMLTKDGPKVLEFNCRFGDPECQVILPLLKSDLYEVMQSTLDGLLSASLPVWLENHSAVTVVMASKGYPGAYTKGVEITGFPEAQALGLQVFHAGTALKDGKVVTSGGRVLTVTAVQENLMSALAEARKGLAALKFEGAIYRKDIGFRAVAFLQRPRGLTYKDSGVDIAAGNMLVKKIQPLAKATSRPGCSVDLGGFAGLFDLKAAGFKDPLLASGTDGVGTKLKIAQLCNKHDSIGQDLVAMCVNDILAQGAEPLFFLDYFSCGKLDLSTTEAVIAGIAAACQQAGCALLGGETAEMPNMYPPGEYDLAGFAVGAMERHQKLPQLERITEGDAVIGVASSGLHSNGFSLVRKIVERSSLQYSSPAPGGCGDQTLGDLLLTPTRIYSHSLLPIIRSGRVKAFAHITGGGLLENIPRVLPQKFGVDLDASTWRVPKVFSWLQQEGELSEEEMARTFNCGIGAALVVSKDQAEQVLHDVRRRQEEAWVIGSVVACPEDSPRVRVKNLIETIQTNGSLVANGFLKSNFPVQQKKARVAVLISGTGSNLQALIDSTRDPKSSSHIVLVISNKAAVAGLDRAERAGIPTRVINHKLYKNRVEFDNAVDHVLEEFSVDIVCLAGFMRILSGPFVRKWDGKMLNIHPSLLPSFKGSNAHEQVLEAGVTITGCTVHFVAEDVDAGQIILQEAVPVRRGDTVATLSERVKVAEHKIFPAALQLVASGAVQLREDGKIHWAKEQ
Description: Inhibition of the GAR transformylase in L1210.

Experiment [5] deals with MCF7. Description: Inhibition of the growth of MCF-7 human breast adenocarcinoma cells. Type of experiment: functional, cell-based. In short, it runs like this: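 MCF-7 cells grown as monolayers in RPMI 1640 with 10% dialyzed heat-inactivated fetal calf serum. 10 nM calcium leucovorin replaced folic acid as the folate source. Cells were seeded at 7.5 × 10⁴ cells/mL. The result is reported as IC50.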

For experiment [6], the system named is MOLT-4. Description: Inhibition of the growth of MOLT-4 human leukemia cells. Type of experiment: functional, cell-based. In outline:
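MOLT-4 cells grown in suspension in RPMI 1640 with 10% dialyzed fetal calf serum. 10 nM calcium leucovorin replaced folic acid as the folate source. The result is reported as IC50.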

The target in experiment [7] is T2, Trifunctional purine biosynthetic protein adenosine-3. Description: Inhibition of the GAR formyl transferase in L1210. In outline:
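GAR formyltransferase activity in L1210 cell extract, run at 30 °C in 50 mM Tris-HCl, pH 7.5. Substrates were (6R)-10-formyltetrahydrofolate at 60 μM and glycylamide ribonucleotide at 0.24 mM. The result is reported as IC50.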

pIC50: −log10 of the molar value.

Turning to `CC(CC1=Nc2c(O)nc(N)nc2NC1)Cc1ccc(C(=O)NC(CCC(=O)O)C(=O)O)cc1` (stereo not drawn), the pIC50 in experiment [1] was 5.77; in experiment [2] it was 7.40.
In the case of `CC(Cc1ccc(C(=O)NC(CCC(=O)O)C(=O)O)cc1)CC1CNc2nc(N)nc(O)c2N1` (stereo not drawn), the pIC50 is 5.42 in experiment [1] and 6.89 in experiment [2].
In the case of `CC(Cc1ccc(C(=O)NC(CCC(=O)O)C(=O)O)cc1)Cc1cnc2nc(N)nc(O)c2n1` (stereo not drawn), the pIC50 in experiment [1] was 5.40; in experiment [2] it was 6.60.
With `Nc1nc2c(c(=O)[nH]1)NC(CCCc1ccc(C(=O)NC(CCC(=O)O)C(=O)O)cc1)CN2` (stereo not drawn), the pIC50 in experiment [3] is 10.85; in experiment [4], 10.74; in experiment [1], 6.27; in experiment [5], 5.35; in experiment [6], 5.47; in experiment [2], 7.52.
`Nc1nc(O)c2nc(CCCc3ccc(C(=O)NC(CCC(=O)O)C(=O)O)cc3)cnc2n1` (stereo not drawn): the pIC50 in experiment [7] was under 5.60; in experiment [1] it was 5.66; in experiment [2] it was 6.92.
As for `CN(Cc1cnc2nc(N)nc(N)c2n1)c1ccc(C(=O)N[C@@H](CCC(=O)O)C(=O)O)cc1` [METHOTREXATE], the pIC50 in experiment [1] is 10.70; in experiment [2], 9.05.
For the compound `Nc1nc(O)c2c(n1)NC[C@H](CCNc1ccc(C(=O)NC(CCC(=O)O)C(=O)O)cc1)N2` (stereo partly drawn) [TETRAHYDROHOMOFOLATE], the pIC50 in experiment [4] is under 10.70.

The values are drawn from ChEMBL document CHEMBL1124491, “Folate analogues. 31. Synthesis of the reduced derivatives of 11-deazahomofolic acid, 10-methyl-11-deazahomofolic acid, and their evaluation as inhibitors of glycinamide ribonucleotide formyltransferase” (J Med Chem, 1989).
